Assay outcomes (PubChem BioAssay)
HUVEC tox IL1B – toxic to HUVEC cells under IL-1B stimulation; HUVEC cell count loss, Hoechst imaging, IL-1B stimulated; cell count reduction, % at 2 µM; 94,000 tested, 0.41% active;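 active means cell count reduction more than 3 SD above the screen-wide mean, cut at about 70% in these data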;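 further: normalized per plate to untreated control cells as the no-loss baseline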
FAK blocker – FAK (human) kinase inhibition; inhibition, %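 (tested at 7 µM)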; AID 727; 97,000 tested, 0.84% active; biochemical FAK kinase activity assay; Q05397; in the data active means inhibition above about 19%;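 further: 0% = DMSO and 100% = reference compound high control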
NFkB transloc pot – enhances IL-1B driven NFkB nuclear translocation. HUVEC IL-1B NFkB p65 nuclear translocation imaging. 94,000 tested, 0.3% active. activation, % at 2 µM;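 active means activation above 40%, about the mean plus 3 SD, also judged a hit on visual image review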;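 further: percent activation is computed from the nuclear over cytoplasmic p65 intensity ratio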
IL1B NFkB inh – blocks IL-1B driven NFkB nuclear translocation in HUVEC cells; HUVEC IL-1B NFkB p65 nuclear translocation imaging; inhibition, % at 2 µM; 94,000 tested, 0.43% active; AID 796;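 active means inhibition above about 30% together with a positive call from visual inspection of the well image, limit read from the data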;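 further: nuclear over cytoplasmic p65 intensity ratio measured by imaging; 0% = IL-1B stimulated DMSO wells and 100% = unstimulated DMSO wells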
Measles CPE – protection of cells from measles virus; AID 841; Measles virus-infected cells, CPE protection, absorbance; 140,000 tested, 1.5% active; protection (pct of control), % at 4 µM; in the data active means protection mostly above about 24%, no sharp cut-off; inactive means mostly below about 26%
Rev-RRE block – disrupts HIV-1 Rev binding to RRE RNA. P05866. Rev peptide-RRE RNA binding, FRET. inhibition, % at 8 µM. 97,000 tested, 0.79% active. AID 704;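 active means inhibition above the screen-wide mean plus 3 SD, cut at about 35% in these data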;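 further: 0% = median DMSO wells and 100% = median Neomycin B control wells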
Target sequence (P05866 whole entry, looked up): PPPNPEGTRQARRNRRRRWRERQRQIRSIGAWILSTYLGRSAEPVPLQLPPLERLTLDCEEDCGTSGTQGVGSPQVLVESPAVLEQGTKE
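Test system – labelled RRE RNA duplex and labelled Rev peptide · Reagent – labelled Rev peptide · Doses – one concentration, 8 µM nominal · Incubation – 5 + 15 min at 25 °C · Signal – FRET fluorescence readout · Read-out basis – % inhibition of FRET ratio versus controls · Control set – DMSO wells as 0% and neomycin B wells as 100% inhibition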
* hit, by the source's call; [ ] = remark or other dose. Shown are actives, neighbours in structure and some others; about 3.3% of the full set was active somewhere.

Results for O=C(COC(=O)c1cc(Br)ccc1Cl)NC(=O)NCc1ccccc1 ?
Measles CPE: 3

What do the screens show for `CCN1CC2=C(OC(N)=C(C#N)C2c2ccccc2)/C(=C\c2ccccc2)C1` (stereo not given)?
HUVEC tox IL1B: 13; FAK blocker: 4; NFkB transloc pot: -18; IL1B NFkB inh: 18; Measles CPE: 16; Rev-RRE block: 26

How did CCc1cc2c(=O)c(-c3ccc4c(c3)OCCO4)c(C)oc2cc1OS(C)(=O)=O do in these assays?
Measles CPE: 16

What do the screens show for `C=CCNC(=O)/C(C#N)=C\c1cc(Cl)c(OCC)c(OC)c1`?
Measles CPE: 8

Results for CCOC(=O)c1nn(-c2ccc(C)cc2)c2nc(Nc3ccccc3)cc(=O)n12 ?
HUVEC tox IL1B: 14; FAK blocker: -1; NFkB transloc pot: -12; IL1B NFkB inh: 12; Measles CPE: 9; Rev-RRE block: 5

Results for COc1ccc(CC(=O)Nc2ccccc2C(=O)N2CCOCC2)cc1 ?
Measles CPE: 1

How did CC(C)N1C(=O)CCC1C(=O)NCCc1ccc(Cl)cc1 (stereo not given) do in these assays?
Measles CPE: 30*

What do the screens show for `CSc1nc(N)nc(SCCS(=O)(=O)c2ccc(Cl)cc2)c1C#N`?
HUVEC tox IL1B: -14; FAK blocker: -2; NFkB transloc pot: 11; IL1B NFkB inh: -11; Measles CPE: 78*; Rev-RRE block: 12

Results for Cc1cc(C(=O)NCC(c2ccco2)N(C)C)no1 (stereo not given) ?
HUVEC tox IL1B: -15; FAK blocker: 6; NFkB transloc pot: -6; IL1B NFkB inh: 6; Measles CPE: 66*; Rev-RRE block: 4

How did CCOC(=O)CCSc1nc(C)cc(C(F)(F)F)c1C#N do in these assays?
HUVEC tox IL1B: -20; FAK blocker: 0; NFkB transloc pot: 6; IL1B NFkB inh: -6; Measles CPE: 19; Rev-RRE block: 80*

How did O=C(CSc1nc2ccccc2s1)Nc1ccc2c(c1)oc1ccccc12 do in these assays?
Measles CPE: 26*

What do the screens show for `COc1ccc(-c2nn(-c3ccccc3)cc2/C=N/N2C(=O)CSC2=S)cc1`?
HUVEC tox IL1B: -11; FAK blocker: -1; NFkB transloc pot: 5; IL1B NFkB inh: -4; Measles CPE: 0; Rev-RRE block: 7

Results for CCN1C(=O)/C(=C/C=C2/SCCN2C)SC1=S ?
HUVEC tox IL1B: 2; FAK blocker: 0; NFkB transloc pot: 7; IL1B NFkB inh: -7; Measles CPE: 12; Rev-RRE block: 129*[fluorescence artefact?]

Results for Cc1ccccc1Cn1nc(C)c(NC(=O)c2sc3ccccc3c2Cl)c1C ?
HUVEC tox IL1B: -49; FAK blocker: -6; NFkB transloc pot: 8; IL1B NFkB inh: -8; Measles CPE: 64*; Rev-RRE block: 1

How did Cc1nnc(SCC(=O)Nc2ccc(N3CCOCC3)cc2)n1-c1ccccc1 do in these assays?
HUVEC tox IL1B: -19; FAK blocker: 5; NFkB transloc pot: -6; IL1B NFkB inh: 6; Measles CPE: 47; Rev-RRE block: 1

What do the screens show for `CC12Cc3ccc4ccccc4c3C=C1C[N+](C)(C)C2` (stereo not given)?
HUVEC tox IL1B: -3; FAK blocker: 1; NFkB transloc pot: -49; IL1B NFkB inh: 49*; Measles CPE: 6; Rev-RRE block: -12

What do the screens show for `O=C(CCSc1nnc(-c2ccncc2)o1)Nc1ccc(Cl)cc1`?
HUVEC tox IL1B: 18; FAK blocker: 8; NFkB transloc pot: 1; IL1B NFkB inh: -1; Measles CPE: 26; Rev-RRE block: 5

Results for Cc1cc(C)cc(OCC(=O)NNC(=O)CN2C(=O)c3ccccc3C2=O)c1 ?
Measles CPE: 20

Results for O=C(O)c1ccnc(Cl)c1 ?
Measles CPE: 25*

What do the screens show for `Cc1ccc(-c2c3c(=O)n(C)c(=O)n(C)c3cn2Cc2ccccc2)cc1`?
HUVEC tox IL1B: -2; FAK blocker: 3; NFkB transloc pot: 3; IL1B NFkB inh: -3; Measles CPE: 38*; Rev-RRE block: 10

What do the screens show for `O=C1S/C(=C\c2ccc(N3CCOCC3)o2)C(=O)N1Cc1ccc(F)cc1`?
HUVEC tox IL1B: -3; FAK blocker: -4; NFkB transloc pot: 1; IL1B NFkB inh: -1; Measles CPE: 10; Rev-RRE block: 117*[fluorescence artefact?]

How did O=C(CSc1nnc(-c2ccccc2)o1)OCc1ccccc1 do in these assays?
HUVEC tox IL1B: -1; FAK blocker: 4; NFkB transloc pot: 69*; IL1B NFkB inh: -69; Measles CPE: 7; Rev-RRE block: 5

How did NNC(=O)[C@@H]1C[C@@H]1c1ccccc1 do in these assays?
Measles CPE: 7

What do the screens show for `Cn1nc(C(=O)NCc2cccs2)c2ccccc2c1=O`?
Measles CPE: 20

How did CC(C)C(NC(=O)c1ccccc1)C(=O)N/N=C\c1ccco1 (stereo not given) do in these assays?
Measles CPE: 0

What do the screens show for `OCc1ccnc(Cl)c1`?
Measles CPE: 5

Results for COC(=O)C1=C(C)N(c2ccc(Cl)c(Cl)c2)C(=O)C1 ?
HUVEC tox IL1B: -13; FAK blocker: -1; NFkB transloc pot: 55*; IL1B NFkB inh: -55; Measles CPE: 12; Rev-RRE block: 5

What do the screens show for `CCOC(=O)C1CCN(C(=O)c2ccc(Cl)c(Cl)c2)CC1`?
HUVEC tox IL1B: 94*; FAK blocker: 0; NFkB transloc pot: -99; IL1B NFkB inh: 99*; Measles CPE: 11; Rev-RRE block: -1

What do the screens show for `CCOc1ccccc1OCCCOc1ccc(C)cc1Br`?
HUVEC tox IL1B: -39; FAK blocker: 0; NFkB transloc pot: 14; IL1B NFkB inh: -14; Measles CPE: 33*; Rev-RRE block: 13

Results for Cc1ccc(CNc2ccc3c(c2)OCO3)c(C)c1 ?
HUVEC tox IL1B: 14; FAK blocker: 6; NFkB transloc pot: -9; IL1B NFkB inh: 9; Measles CPE: 23; Rev-RRE block: 90*[fluorescence artefact?]

What do the screens show for `Nc1ccc(N2CCN(C(=O)c3ccco3)CC2)cc1`?
HUVEC tox IL1B: -12; FAK blocker: 5; NFkB transloc pot: -1; IL1B NFkB inh: 1; Measles CPE: 60*; Rev-RRE block: 3

What do the screens show for `Nc1cc(OCC(F)(F)F)cc([N+](=O)[O-])c1`?
Measles CPE: 9
